According to publication PMC2874077 (Journal of medicinal chemistry, 2010):
Entries after “also recorded” stand apart in the source; their conditions may differ. Like-named read-outs stand apart in the source and are kept apart here.

Experiments:
[1] = biological target: T1, human arginase I (Homo sapiens, UniProt P05089); assay: Fixed-point kinetic assay with [14C-guanidino]-L-arginine; type: biochemical; conditions: for mode of inhibition: from Lineweaver-Burk plots
T1 sequence (P05089 1-322): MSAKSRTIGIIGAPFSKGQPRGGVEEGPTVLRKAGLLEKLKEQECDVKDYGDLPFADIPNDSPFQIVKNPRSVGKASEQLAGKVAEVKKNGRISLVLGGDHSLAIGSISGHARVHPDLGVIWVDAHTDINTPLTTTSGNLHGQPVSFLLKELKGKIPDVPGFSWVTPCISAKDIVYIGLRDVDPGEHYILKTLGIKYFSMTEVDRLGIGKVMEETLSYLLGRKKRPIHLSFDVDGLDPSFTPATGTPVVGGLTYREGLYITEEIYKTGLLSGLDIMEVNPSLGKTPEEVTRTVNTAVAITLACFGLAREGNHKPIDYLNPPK
Procedure, shortened: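 Affinity derived from a replot of v0/vi (velocity without/with inhibitor) against inhibitor concentration. Mode of inhibition (competitive or noncompetitive) assigned from Lineweaver-Burk plots at several inhibitor concentrations.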

[2] = test system: airways hyperresponsiveness in OVA/OVA Balb/C mice; type: in vivo, mouse
Procedure, shortened: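 Female Balb/C mice (6–8 weeks) were sensitized i.p. with 25 μg OVA plus 1 mg aluminium hydroxide on days 0 and 7, then given nebulized 6% OVA in PBS, or PBS, 25 min/day on days 14–20. On day 21: ketamine/xylazine anaesthesia, intubation, FlexiVent ventilation.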

[3] = test system: airways hyperresponsiveness in OVA/OVA Balb/C mice; conditions: cited from earlier work
[4] = OVA/OVA mice, nebulized 80 μg/g

## Nc1ncc[nH]1 [2-Aminoimidazole, reference compound]
[1]
  mode of inhibition: noncompetitive

## Nc1ncc(C[C@H](N)C(=O)O)[nH]1 [2AH, L-2-aminohistidine]
[1]
  mode of inhibition: noncompetitive

## Nc1nccn1CCC[C@H](N)C(=O)O [A1P, 2-(S)-amino-5-(2-aminoimidazol-1-yl)-pentanoic acid]
[1]
  mode of inhibition: competitive
[2]; [4]
  maximum resistance of the central airways (RN) following methacholine challenge: significantly attenuated; also recorded: notably decreased
  total resistance of the respiratory system (R) following methacholine challenge: attenuated significantly
[2]; murine model of allergic airways inflammation
  airways hyperresponsiveness: significantly attenuates; also recorded: significantly reduces

## Nc1ncc(CCCC(N)C(=O)O)[nH]1 (stereo not shown) [A4P, 2-amino-5-(2-aminoimidazol-4-yl)-pentanoic acid]
[1]; enzymological assay
  inhibitory activity: lacks inhibitory activity

## Nc1ncc(CC[C@H](N)C(=O)O)[nH]1 [AHH, 2-aminohomohistidine]
[1]
  mode of inhibition: competitive

## N[C@@H](CSCCB(O)O)C(=O)O [BEC, S-(2-boronoethyl)-L-cysteine]
[3]; murine models of allergic airways inflammation ref 8a
  airways hyperresponsiveness: reduces
[3]; same model, earlier study ref 8a
  maximum central airways responsiveness (RN max) to methacholine: attenuates
